# Published values pooled from the literature.
# Target: G protein-coupled receptor kinase 3 (GRK3, Homo sapiens, UniProt P35626)
# Residues used in one study (P35626 1-688): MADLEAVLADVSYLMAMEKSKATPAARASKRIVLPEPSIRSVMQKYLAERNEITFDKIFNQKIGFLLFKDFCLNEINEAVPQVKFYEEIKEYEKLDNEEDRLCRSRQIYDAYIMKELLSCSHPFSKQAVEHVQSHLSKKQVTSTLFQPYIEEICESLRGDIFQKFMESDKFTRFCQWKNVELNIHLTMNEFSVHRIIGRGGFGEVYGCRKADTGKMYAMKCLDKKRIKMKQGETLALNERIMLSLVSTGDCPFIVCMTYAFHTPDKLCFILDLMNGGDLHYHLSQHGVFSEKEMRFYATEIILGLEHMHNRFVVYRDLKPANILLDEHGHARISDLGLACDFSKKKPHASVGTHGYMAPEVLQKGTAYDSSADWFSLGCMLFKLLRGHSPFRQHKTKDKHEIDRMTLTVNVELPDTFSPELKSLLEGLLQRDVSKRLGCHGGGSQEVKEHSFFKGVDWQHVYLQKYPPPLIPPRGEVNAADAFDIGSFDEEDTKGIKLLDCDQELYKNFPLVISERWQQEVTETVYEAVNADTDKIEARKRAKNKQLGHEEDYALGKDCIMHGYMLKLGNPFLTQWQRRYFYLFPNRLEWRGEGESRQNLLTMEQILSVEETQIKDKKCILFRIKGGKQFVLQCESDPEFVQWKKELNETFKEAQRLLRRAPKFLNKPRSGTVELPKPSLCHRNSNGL
Structure (SMILES),effect on,technique,tested at,remaining binding [%]
NS(=O)(=O)c1cc(NC(=O)C2(c3ccccc3Cl)CC2)ccc1Oc1cccc(Cl)c1,cell-free assay,competition with immobilised ligand,1 µM,100
C[C@H]1CCN(c2nccc(-c3cnn4ncccc34)n2)C1,binding,,1 µM,33
C[C@H](c1ccnc(Nc2nc3ccc(-c4cc(N(C)C)ncn4)cc3[nH]2)c1)N1CCN(C(=O)CC(F)(F)F)CC1,cell-free assay,competition with immobilised ligand,0.1 µM,100
N[C@H]1CCN(c2nccc(-c3cnn4ncccc34)n2)C1,binding,,1 µM,66
FC(F)(F)Oc1cccc(-c2cnc3ccc(-c4ccncc4)nn23)c1,cell-free assay,competition with immobilised ligand,5 µM,99
Cc1cnc(Nc2ccc(C(=O)N3CCC(N4CCCC4)CC3)cc2)nc1-c1cc2ccccc2s1,binding,competition with immobilised ligand,1 µM,73
Nc1cnc(N2CCc3cc(S(=O)(=O)Nc4c(F)cc(Cl)cc4F)cc(N4CCCC4=O)c32)nc1,cell-free assay,competition with immobilised ligand,1 µM,100
CN(C)c1ncc(F)c(-c2cnn3ncccc23)n1,binding,,1 µM,100
CNC(=O)[C@@H]1CC[C@@H](n2c(-c3ccc4cnccc4c3)nc3ccc(C(=O)NCc4cccc(C(N)=O)c4)cc32)C1,binding,competition with immobilised ligand,1 µM,68
Cc1cnn2ncc(-c3ccnc(N(C)C)n3)c2c1,binding,,1 µM,67
O=C(NCCCN1CCOCC1)c1ccc(Nc2ncc(Cl)c(-c3ccc(Cl)s3)n2)cc1,binding,competition with immobilised ligand,1 µM,51
COc1ccnn2ncc(-c3ccnc(N(C)C)n3)c12,binding,,1 µM,57
COc1cnc(Nc2cccc(S(N)(=O)=O)c2)nc1N1CCN(c2ccccc2)C(=O)C1,binding,competition with immobilised ligand,1 µM,70
c1cncc(-c2cccc(Nc3nccc(NC4CCCCC4)n3)c2)c1,binding,competition with immobilised ligand,10 µM,99
O=C(NCC1CCOCC1)c1n[nH]cc1NC(=O)c1c(F)cccc1F,binding,competition with immobilised ligand,1 µM,44
CN(C)C(=O)Cn1cc(-c2nc([C@@](C)(c3ccc(-c4cnc(N)nc4)cc3)C3CC3)no2)cn1,cell-free assay,competition with immobilised ligand,1 µM,86
CC1CCCN1c1nccc(-c2cnn3ncccc23)n1 (stereo not drawn),binding,,1 µM,100
O=C(Nc1cnc(Oc2ccc(F)cc2)nc1)N1CCc2ncccc2[C@@H]1c1ccc(F)cc1,cell-free assay,competition with immobilised ligand,1 µM,96
COc1ncc2cc3ccccc3nc2c1C#N,cell-free assay,competition with immobilised ligand,5 µM,53
C[C@@H](c1cccc(C#N)c1)n1cc(Cl)cc(C(N)=O)c1=N,cell-free assay,competition with immobilised ligand,1 µM,81
O=C(c1ccc(Nc2ncc(Cl)c(-c3cc4ccccc4s3)n2)cc1)N1CCC(N2CCCC2)CC1,binding,competition with immobilised ligand,1 µM,63
